The record followed here is ChEMBL document CHEMBL1141770, “Antineoplastic agents. 515. Synthesis of human cancer cell growth inhibitors derived from 3,4-methylenedioxy-5,4'-dimethoxy-3'-amino-Z-stilbene” (J Nat Prod, 2005).

The test system of one series is BXPC-3. Nature of the series: Growth inhibition of human BxPC3 cells by sulforhodamine B method. The format is functional. In a few lines:
(§1)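 Sulforhodamine B assay, with growth inhibition read as reduced formation of cellular protein.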
For orientation: The SRB assay estimates cell density from bound dye.

Series [1] deals with MCF7. The series is described as follows: Growth inhibition of human MCF7 after 48 hrs by sulforhodamine B method. The format is functional, cell-based. Particulars: MCF7, 48 h. The procedure, abridged: as §1
A further series deals with P388. Nature of the series: Cytotoxicity against mouse P388 cells by sulforhodamine B method. The format is functional. In a few lines:
as §1

The subject of the next series is DU-145. Nature of the series: Growth inhibition of human DU145 cells by sulforhodamine B method. The format is functional. The procedure, abridged:
as §1

The next series deals with NCI-H460. The series is described as follows: Growth inhibition of human NCI-H460 cells by sulforhodamine B method. The format is functional. The procedure, abridged: as §1
The test system of a further series is SF-295. Nature of the series: Growth inhibition of human SF295 cells by sulforhodamine B method. The format is functional. In a few lines:
as §1

The test system of a further series is Enterococcus faecalis. Nature of the series: Antimicrobial activity against Enterococcus faecalis ATCC 29212 by broth microdilution assay. The format is functional. In a few lines: (§2)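 Broth microdilution following NCCLS standards: M7-A5 for aerobic bacteria and M27-A2 for yeasts. Each assay was repeated at least twice on separate days.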
(In broth dilution the organism is exposed to a series of concentrations in liquid medium.)

For series [2], the species on record is Bos taurus. Nature of the series: Displacement of [3H]vinblastine from bovine tubulin at 10 uM. The procedure, abridged: (§3)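 Bovine brain tubulin at 0.5 mg/mL (5.0 µM) with 5 µM [3H]vinblastine and inhibitor as stated, in 0.5 mM MgCl2, 0.1 M MES pH 6.9 and 4% (v/v) DMSO. Incubated 30 min at 20–22 °C. Bound label separated by centrifugal gel filtration on syringe columns at 2,000 rpm; result is % inhibition ± SD.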
In general terms: Loss of bound radioactivity is the signal in a displacement assay; it reports binding, not function.

Series [3] has as its system MCF7. Nature of the series: Increase in mitotic index in human MCF7 cells at 10 times the IC50 concentration after 16 hrs. The format is functional. The procedure, abridged:
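MCF-7 cells grown with drug for 16 h, then DNA stain added. Result is the percentage of cells in mitosis.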

Series [4] is filed under the species Bos taurus. Nature of the series: Displacement of [3H]vinblastine from bovine tubulin at 80 uM. The procedure, abridged:
as §3

A short description of series [5]: Inhibition of bovine brain tubulin assembly. Also noted: species or system Bos taurus. In a few lines: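 Bovine brain tubulin at 1.0 mg/mL (10 µM) assembled with varying inhibitor concentrations. IC50 reported in µM ± SD.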
For series [6], the species on record is Bos taurus. Nature of the series: Displacement of [3H]colchicine from bovine tubulin at 50 uM. The procedure, abridged: (§4)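 Bovine brain tubulin at 0.1 mg/mL (1.0 µM) incubated with 5.0 µM [3H]colchicine and inhibitor at the stated concentration. Read-out is inhibition of radiolabel binding to tubulin, in % ± SD.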
A further series has as its system Cryptococcus neoformans. The series is described as follows: Antimicrobial activity against Cryptococcus neoformans ATCC 90112 by broth microdilution assay. The format is functional. In a few lines: as §2
The test system of a further series is Neisseria gonorrhoeae. The series is described as follows: Antimicrobial activity against Neisseria gonorrhoeae ATCC 49226 by broth microdilution assay. The format is functional. The procedure, abridged:
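Screened by broth microdilution following NCCLS guidelines for bacteria grown aerobically. Each assay was repeated at least twice, on separate days.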

A short description of series [7]: Solubility in water. The format is physicochemical.
The species named for series [8] is Bos taurus. The series is described as follows: Displacement of [3H]colchicine from bovine tubulin at 2 uM. In a few lines:
as §4

The next series concerns Streptococcus pneumoniae. The series is described as follows: Antimicrobial activity against Streptococcus pneumoniae ATCC 6303 by broth microdilution assay. The format is functional. The procedure, abridged:
as §2

Structures are written as SMILES. Converted amounts (≈) assume the structure as drawn.

Usually GI50 stands for the concentration giving 50% growth inhibition. High values mean less potent growth inhibition, low ones more potent growth inhibition. For the compound `COc1ccc(/C=C\c2cc(OC)c3c(c2)OCO3)cc1NC(=O)[C@H](CC(=O)OC(C)(C)C)NC(=O)OC(C)(C)C`, the GI50 in the series on BXPC-3 is 3.4 µg/mL (≈ 5.96 µM); in the series on MCF7 [1], 3 µg/mL (≈ 5.26 µM); in the series with P388, 0.385 µg/mL (≈ 0.675 µM); in the series with DU-145, 2.3 µg/mL (≈ 4.03 µM); in the series on NCI-H460, 1.7 µg/mL (≈ 2.98 µM); in the series with SF-295, 2.4 µg/mL (≈ 4.21 µM).

The MIC is the lowest concentration that inhibits growth of the organism. The low end stands for inhibition by little substance, the high end for a need for much substance. On to `COc1ccc(/C=C\c2cc(OC)c3c(c2)OCO3)cc1NC(=O)[C@H](Cc1ccc(OP(=O)(OCc2ccccc2)OCc2ccccc2)cc1)NC(=O)OCc1ccccc1`, for which, in the series with Enterococcus faecalis, the minimum inhibitory concentration (MIC) turned out to be 64 µg/mL (≈ 74.7 µM). Moreover, the GI50 in the series with BXPC-3 is greater than 10 µg/mL; in the series with MCF7 [1] it was greater than 10 µg/mL; in the series with P388, 0.133 µg/mL (≈ 0.155 µM); in the series with DU-145, greater than 10 µg/mL; in the series with NCI-H460 it was greater than 10 µg/mL; with SF-295 it was greater than 10 µg/mL.

The term IC50 denotes the concentration that gives 50% inhibition. A lower IC50 goes with greater potency in that assay. On to `CC[C@H](C)[C@@H]([C@@H](CC(=O)N1CCC[C@H]1[C@H](OC)[C@@H](C)C(=O)Nc1cc(/C=C\c2cc(OC)c3c(c2)OCO3)ccc1OC)OC)N(C)C(=O)[C@@H](NC(=O)[C@H](C(C)C)N(C)C)C(C)C`, for which the GI50 in the series with BXPC-3 was 0.048 µg/mL (≈ 0.0545 µM); with MCF7 [1], 0.032 µg/mL (≈ 0.0364 µM); in the series with P388, less than 0.01 µg/mL; in the series with DU-145, 0.02 µg/mL (≈ 0.0227 µM); in the series on NCI-H460 it was 0.025 µg/mL (≈ 0.0284 µM); with SF-295, 0.0031 µg/mL (≈ 0.00352 µM). For the same compound, the Activity came to 48% in the series filed under Bos taurus [2], 57% in the series on MCF7 [3], 87% in the series listed under Bos taurus [4] and 30% in the series filed under Bos taurus [6]. In addition, in [5], the IC50 was found to be 1300 nM.

On to `COc1ccc(/C=C\c2cc(OC)c3c(c2)OCO3)cc1NC(=O)[C@H](C)[C@@H](OC)[C@@H]1CCCN1C(=O)OC(C)(C)C`, for which the 50% growth inhibitory concentration (GI50) was determined as 0.58 µg/mL (≈ 1.02 µM) in the series with BXPC-3; 0.38 µg/mL (≈ 0.668 µM) with MCF7 [1]; 0.225 µg/mL (≈ 0.396 µM) in the series on P388; 1.9 µg/mL (≈ 3.34 µM) in the series with DU-145; 0.75 µg/mL (≈ 1.32 µM) in the series on NCI-H460; 0.53 µg/mL (≈ 0.932 µM) in the series on SF-295. This compound showed a minimum inhibitory concentration (MIC) in the series with Cryptococcus neoformans of 64 µg/mL (≈ 113 µM).

Consider `COc1ccc(/C=C\c2cc(OC)c3c(c2)OCO3)cc1NC(=O)[C@H](Cc1ccc(OP(=O)([O-])O)cc1)NP(=O)(O)O.[Na+]`, for which the GI50 was 18.6 µg/mL in the series with BXPC-3; 1.3 µg/mL with MCF7 [1]; 0.27 µg/mL with P388; greater than 1 µg/mL in the series with DU-145; greater than 1 µg/mL in the series on NCI-H460; greater than 1 µg/mL with SF-295. The compound further came in with a minimum inhibitory concentration (MIC) against Neisseria gonorrhoeae of 4 µg/mL.

By solubility is commonly meant the concentration that dissolves in the medium under given conditions. A low value points to a poorly soluble substance. For the compound `COc1ccc(/C=C\c2cc(OC)c3c(c2)OCO3)cc1NC(=O)[C@@H](N)CC(=O)[O-].[Na+]`, the solubility in series [7] is less than 100 µg/mL. For the same compound, the GI50 in the series with BXPC-3 worked out at 0.38 µg/mL; with MCF7 [1], 0.51 µg/mL; in the series on P388, 0.361 µg/mL; with DU-145, 0.33 µg/mL; with NCI-H460, 0.3 µg/mL; with SF-295, 0.25 µg/mL.

`COc1ccc(/C=C\c2cc(OC)c3c(c2)OCO3)cc1NC(=O)[C@H](Cc1ccc(OC(C)(C)C)cc1)NC(=O)OCc1ccccc1`: the 50% growth inhibitory concentration (GI50) stood at 0.049 µg/mL (≈ 0.0751 µM) with BXPC-3; 0.36 µg/mL (≈ 0.552 µM) in the series with MCF7 [1]; 0.38 µg/mL (≈ 0.582 µM) with P388; 0.39 µg/mL (≈ 0.597 µM) in the series with DU-145; 0.41 µg/mL (≈ 0.628 µM) in the series on NCI-H460; 0.44 µg/mL (≈ 0.674 µM) in the series with SF-295.

Compound `COc1ccc(/C=C\c2cc(OC)c3c(c2)OCO3)cc1NC(=O)[C@@H](N)Cc1ccc(O)cc1.Cl` registered a solubility in series [7] of less than 100 µg/mL. Besides, the concentration for 50% growth inhibition (GI50) in the series on BXPC-3 was found to be 0.064 µg/mL; with MCF7 [1], 0.041 µg/mL; with P388, 0.0329 µg/mL; with DU-145, 0.08 µg/mL; in the series on NCI-H460, 0.096 µg/mL; in the series with SF-295, 0.064 µg/mL.

As for `CC[C@H](C)[C@@H]([C@@H](CC(=O)N1CCC[C@H]1[C@H](OC)[C@@H](C)C(=O)N[C@@H](Cc1ccccc1)c1nccs1)OC)N(C)C(=O)[C@@H](NC(=O)[C@H](C(C)C)N(C)C)C(C)C` [DOLASTATIN-10], the Activity in the series filed under Bos taurus [2] worked out at 96%.

Regarding `COc1ccc(/C=C\c2cc(OC)c(OC)c(OC)c2)cc1O` [COMBRETASTATIN A4], the Activity came out at 0% in the series filed under Bos taurus [2], 98% in the series filed under Bos taurus [8] and 0% in the series filed under Bos taurus [4].

Take `CC[C@H](C)[C@@H]([C@@H](CC(=O)N1CCC[C@H]1[C@H](OC)[C@@H](C)C(=O)O)OC)N(C)C(=O)[C@@H](NC(=O)[C@H](C(C)C)N(C)C)C(C)C`: the results for the Activity in the series filed under Bos taurus [4] and in the series listed under Bos taurus [6] were 87% and 5.2%, respectively.

On to `COc1ccc(/C=C\c2cc(OC)c3c(c2)OCO3)cc1NC(=O)[C@@H](N)Cc1ccc(OP(=O)(O)O)cc1`, for which the minimum inhibitory concentration (MIC) was found to be 16 µg/mL (≈ 29.5 µM) against Enterococcus faecalis and 0.125 µg/mL (≈ 0.23 µM) in the series on Neisseria gonorrhoeae. For the same compound, the GI50 in the series on BXPC-3 is greater than 1 µg/mL; with MCF7 [1], greater than 1 µg/mL; in the series on P388, greater than 10 µg/mL; in the series on DU-145 it was greater than 1 µg/mL; with NCI-H460, greater than 1 µg/mL; in the series with SF-295, greater than 1 µg/mL.

In the case of `COc1ccc(/C=C\c2cc(OC)c3c(c2)OCO3)cc1N`, the Activity worked out at 0% in the series filed under Bos taurus [2], 85% in the series filed under Bos taurus [8] and 0% in the series listed under Bos taurus [4].

On to `COc1ccc(/C=C\c2cc(OC)c3c(c2)OCO3)cc1NC(=O)[C@H](Cc1ccc(OP(=O)(OCc2ccccc2)OCc2ccccc2)cc1)NP(=O)(OCc1ccccc1)OCc1ccccc1`, for which the GI50 in the series with P388 was determined as 10 µg/mL (≈ 10.2 µM).

As for `COc1ccc(/C=C\c2cc(OC)c3c(c2)OCO3)cc1NC(=O)[C@H](C)[C@@H](OC)[C@@H]1CCCN1.O=C(O)C(F)(F)F`, the minimal inhibitory concentration (MIC) in the series with Enterococcus faecalis was found to be 32 µg/mL; in the series with Neisseria gonorrhoeae, 16 µg/mL; against Streptococcus pneumoniae, 8 µg/mL; in the series on Cryptococcus neoformans it was 64 µg/mL. Moreover, the GI50 came to 0.23 µg/mL in the series on BXPC-3; 0.07 µg/mL in the series on MCF7 [1]; 0.0263 µg/mL in the series with P388; 0.26 µg/mL in the series on DU-145; 0.062 µg/mL in the series with NCI-H460; 0.054 µg/mL in the series on SF-295.
